In ChEMBL document CHEMBL4033780, “Lipidated Brartemicin Analogues Are Potent Th1-Stimulating Vaccine Adjuvants” (J Med Chem, 2018):
Residue numbers refer to the chain shown, from its start. Calls of active or inactive are those of the source. The rule behind the calls is not given here.

Assays:
[1] = target: T1, C-type lectin domain family 4 member E (Mus musculus) (UniProt Q9R0Q8); experiment: Agonist activity at mincle in wild type C57BL/6 mouse GM-CSF derived BMDM assessed as increase in IL-6 release at 0.1 to 1 nmol after 24 hrs by sandwich ELISA
T1 sequence (whole entry): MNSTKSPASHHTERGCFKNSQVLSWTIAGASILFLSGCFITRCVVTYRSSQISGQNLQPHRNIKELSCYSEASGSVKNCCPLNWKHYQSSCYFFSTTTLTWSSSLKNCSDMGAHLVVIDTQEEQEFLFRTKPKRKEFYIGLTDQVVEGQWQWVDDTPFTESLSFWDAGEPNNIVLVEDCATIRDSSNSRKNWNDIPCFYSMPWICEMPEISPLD
Method in brief: (§1)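 Wild-type or Mincle−/− C57BL/6 bone marrow was cultured 8 days with GM-CSF 50 ng/mL in complete RPMI. Macrophages were detached with Acutase and seeded on ligand-coated plates (0.1 or 1 nmol/well); LPS 100 ng/mL was used as comparator. Supernatant was taken at 24 h and TNF, IL-6, IL-1β and MIP-2 measured by sandwich ELISA. Representative of three experiments in triplicate (±SD).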

[2] = target: T1, C-type lectin domain family 4 member E (Mus musculus); experiment: Agonist activity at mincle in wild type C57BL/6 mouse GM-CSF derived BMDM assessed as increase in IL-1beta release at 0.1 to 1 nmol after 24 hrs by sandwich ELISA; method in brief: as §1
[3] = target: T1, C-type lectin domain family 4 member E (Mus musculus); experiment: Agonist activity at mincle in wild type C57BL/6 mouse GM-CSF derived BMDM assessed as increase in MIP2 release at 0.1 to 1 nmol after 24 hrs by sandwich ELISA; method in brief: as §1
[4] = target: T1, C-type lectin domain family 4 member E (Mus musculus); experiment: Agonist activity at mincle in wild type C57BL/6 mouse GM-CSF derived BMDM assessed as increase in TNF release at 0.1 to 1 nmol after 24 hrs by sandwich ELISA; method in brief: as §1
[5] = test system: T2, C-type lectin domain family 4 member E (Homo sapiens), Q9ULY5 [R183A]; experiment: Agonist activity at human mincle R183A mutant expressed in NFAT-GFP reporter cells up to 3000 pmol after 18 hrs by flow cytometric analysis; type: cell-based
T2 sequence (whole entry): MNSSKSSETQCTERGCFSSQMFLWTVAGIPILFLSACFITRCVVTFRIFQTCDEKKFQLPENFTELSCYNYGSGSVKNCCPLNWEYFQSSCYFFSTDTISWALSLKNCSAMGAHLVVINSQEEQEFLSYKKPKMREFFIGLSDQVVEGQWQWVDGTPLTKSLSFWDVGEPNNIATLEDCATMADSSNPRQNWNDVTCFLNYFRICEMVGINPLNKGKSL
Method in brief: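 The hMincle R183A mutant, made by site-directed mutagenesis, was retrovirally introduced into 2B4 NFAT-GFP cells expressing FcRγ only. Cells were stimulated on plates coated with increasing ligand amounts for 18 h, and NFAT-GFP was read by flow cytometry. Mean of two independent experiments in duplicate (±SEM).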

[6] = target: T1, C-type lectin domain family 4 member E (Mus musculus); experiment: Binding affinity to recombinant mouse mincle extracellular domain fused with human IgG Fc expressed in HEK293T cells at 0.1 nmol by ELISA; type: cell-based; settings: HEK-293T
[7] = target: T3, C-type lectin domain family 4 member E (Homo sapiens) (UniProt Q9ULY5); experiment: Binding affinity to recombinant human mincle extracellular domain fused with human IgG Fc expressed in HEK293T cells at 0.1 nmol by ELISA; type: cell-based; settings: HEK-293T
T3 sequence (whole entry): T2 sequence (whole entry) with A183R

BMDM [8] = experiment: Immunostimulatory activity in mincle-/- C57BL/6 mouse GM-CSF derived BMDM assessed as increase in TNF release at […] after 24 hrs by sandwich ELISA method; type: functional, cell-based; method in brief: as §1
BMDM [9] = experiment: Immunostimulatory activity in mincle-/- C57BL/6 mouse GM-CSF derived BMDM assessed as increase in MIP2 release at […] after 24 hrs by sandwich ELISA method; type: functional, cell-based; method in brief: as §1
BMDM [10] = experiment: Immunostimulatory activity in mincle-/- C57BL/6 mouse GM-CSF derived BMDM assessed as increase in IL-6 release at […] after 24 hrs by sandwich ELISA method; type: functional, cell-based; method in brief: as §1
BMDM [11] = experiment: Immunostimulatory activity in mincle-/- C57BL/6 mouse GM-CSF derived BMDM assessed as increase in IL-1beta release at […] after 24 hrs by sandwich ELISA method; type: functional, cell-based; method in brief: as §1
[12] = Toxicity in Atlantic horseshoe crab blood limulus amebocyte lysate by chromogenic endotoxin test; settings: limulus polyphemus
Method in brief: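 Endotoxin was measured by chromogenic Limulus amebocyte lysate assay at a sensitivity of ≤0.1 EU/mL.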

[13] = target: T1, C-type lectin domain family 4 member E (Mus musculus); experiment: Agonist activity at mouse mincle coupled with FcRgamma expressed in 2B4-NFAT-GFP reporter cells up to 1 nmol after 18 hrs by flow cytometric analysis; type: cell-based
Method in brief: (§2)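 2B4 NFAT-GFP reporter cells expressing mouse or human Mincle plus FcRγ were placed on plates coated with ligand at 0.01, 0.1 or 1 nmol/well; cells expressing FcRγ only served as negative control. Ligand was coated from isopropanol, 0.05 mM, and solvent evaporated. After 18 h, cells were harvested, stained with propidium iodide and GFP read by flow cytometry. Mean of three experiments in duplicate (±SEM).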

[14] = target: T3, C-type lectin domain family 4 member E (Homo sapiens); experiment: Agonist activity at human mincle coupled with FcRgamma expressed in 2B4-NFAT-GFP reporter cells after 18 hrs by flow cytometric analysis; type: cell-based; method in brief: as §2
[15] = target: T1, C-type lectin domain family 4 member E (Mus musculus); experiment: Agonist activity at mouse mincle coupled with FcRgamma expressed in 2B4-NFAT-GFP reporter cells after 18 hrs by flow cytometric analysis; type: cell-based; method in brief: as §2
[16] = target: T3, C-type lectin domain family 4 member E (Homo sapiens); experiment: Agonist activity at human mincle coupled with FcRgamma expressed in 2B4-NFAT-GFP reporter cells up to 1 nmol after 18 hrs by flow cytometric analysis; type: cell-based; method in brief: as §2
[17] = target: T3, C-type lectin domain family 4 member E (Homo sapiens); experiment: Agonist activity at human mincle coupled with FcRgamma expressed in 2B4-NFAT-GFP reporter cells at higher concentration after 18 hrs by flow cytometric analysis; type: cell-based; method in brief: as §2

Structure (SMILES)	Activity [1]	Activity [2]	Activity [3]	Activity [4]	Activity [5]	Activity [6]	Activity [7]	Activity (BMDM [8])	Activity (BMDM [9])	Activity (BMDM [10])	Activity (BMDM [11])	Activity [12]	Activity [13]	Activity [14]	Activity [15]	Activity [16]	Activity [17]
CCCCCCCCCCCCCCCCCCCCCCCCCC(O)C(CCCCCCCCCCC1CC1CCCCCCCCCCCCCCCCCC)C(=O)OC[C@H]1O[C@H](O[C@H]2O[C@H](COC(=O)C(CCCCCCCCCCCCCCCCCCCCCCCC)C(O)CCCCCCCCCCCC3CC3CCCCCCCCCCCCCCCCCC)[C@@H](O)[C@H](O)[C@H]2O)[C@H](O)[C@@H](O)[C@@H]1O (stereo partly drawn)	Active	Active	Active	Active	Active	–	–	–	–	–	–	–	–	–	–	–	–
Cc1cc(O)cc(O)c1C(=O)OC[C@H]1O[C@H](O[C@H]2O[C@H](COC(=O)c3c(C)cc(O)cc3O)[C@@H](O)[C@H](O)[C@H]2O)[C@H](O)[C@@H](O)[C@@H]1O [BRARTEMICIN]	inactive	inactive	inactive	inactive	–	inactive	inactive	inactive	inactive	inactive	inactive	<= 0.1 EU/ml	inactive	–	–	–	–
O=C(OC[C@H]1O[C@H](O[C@H]2O[C@H](COC(=O)c3ccc(O)cc3O)[C@@H](O)[C@H](O)[C@H]2O)[C@H](O)[C@@H](O)[C@@H]1O)c1ccc(O)cc1O	inactive	inactive	inactive	inactive	–	inactive	inactive	inactive	inactive	inactive	inactive	<= 0.1 EU/ml	inactive	–	–	–	–
CCCCCCCCCCCCCCCCCCOc1ccc(C(=O)OC[C@H]2O[C@H](O[C@H]3O[C@H](COC(=O)c4ccc(OCCCCCCCCCCCCCCCCCC)cc4)[C@@H](O)[C@H](O)[C@H]3O)[C@H](O)[C@@H](O)[C@@H]2O)cc1	Active	Active	Active	Active	–	Active	Active	inactive	inactive	inactive	inactive	<= 0.1 EU/ml	–	Dose-dependent effect	Dose-dependent effect	–	–
CCCCCCCOc1ccc(C(=O)OC[C@H]2O[C@H](O[C@H]3O[C@H](COC(=O)c4ccc(OCCCCCCC)cc4)[C@@H](O)[C@H](O)[C@H]3O)[C@H](O)[C@@H](O)[C@@H]2O)cc1	Active	Active	Active	Active	–	Active	Active	inactive	inactive	inactive	inactive	<= 0.1 EU/ml	Active	–	–	Active	–
COc1ccc(C(=O)OC[C@H]2O[C@H](O[C@H]3O[C@H](COC(=O)c4ccc(OC)cc4O)[C@@H](O)[C@H](O)[C@H]3O)[C@H](O)[C@@H](O)[C@@H]2O)c(O)c1	inactive	inactive	inactive	inactive	–	inactive	inactive	inactive	inactive	inactive	inactive	<= 0.1 EU/ml	–	–	–	–	Active
CCCCCCCCCCCCCCCCCCOc1cc(C)c(C(=O)OC[C@H]2O[C@H](O[C@H]3O[C@H](COC(=O)c4c(C)cc(OCCCCCCCCCCCCCCCCCC)cc4O)[C@@H](O)[C@H](O)[C@H]3O)[C@H](O)[C@@H](O)[C@@H]2O)c(O)c1	Active	Active	Active	Active	–	Active	Active	inactive	inactive	inactive	inactive	<= 0.1 EU/ml	–	Dose-dependent effect	Dose-dependent effect	–	–
CCCCCCCOc1ccc(C(=O)OC[C@H]2O[C@H](O[C@H]3O[C@H](COC(=O)c4ccc(OCCCCCCC)cc4O)[C@@H](O)[C@H](O)[C@H]3O)[C@H](O)[C@@H](O)[C@@H]2O)c(O)c1	Active	Active	Active	Active	–	Active	Active	inactive	inactive	inactive	inactive	<= 0.1 EU/ml	Active	–	–	Active	–
